The source of these data is ChEMBL document CHEMBL4334486 (J Med Chem, 2019).

The source made the active and inactive calls.

Data set [1] deals with Pseudomonas aeruginosa. As to the kind of experiment: Antibiofilm activity against Pseudomonas aeruginosa PAO1 assessed as inhibition of biofilm formation incubated for 8 hrs at 20 uM by crystal violet based O'Toole method relative to control. The following applies: PAO1, 8 h. The format is functional. Summed up: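 O'Toole biofilm assay. PAO1 is grown in M63 minimal medium with 0.4% arginine and 1 mM MgSO4. Compound at 20 μM, or an equal volume of water as vehicle control, is added at inoculation. Incubation is 8 h at 37 °C. Growth is read at 550 nm on removed medium. Biofilm is stained with 0.1% crystal violet and quantified.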

Data set [2] in a line: Toxicity in human CFBEdeltaF cells isolated from CF patient at 20 uM incubated for 24 hrs by LDH assay. Type of data set: cell-based. Summed up:
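CF bronchial epithelial CFBEΔF monolayers are treated with compound at 20 μM (water vehicle control) for 24 h. Cytotoxicity is measured as LDH released into the medium. Triton is the lysis reference.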

Data set [3] relates to Pseudomonas aeruginosa. In words: Antibiofilm activity against Pseudomonas aeruginosa PAO1 assessed as inhibition of biofilm formation incubated for 24 to 25 hrs at 20 uM by WST8 dye based Diggle-protocol method relative to control. Type of data set: functional. Summed up: (§1)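 Modified Diggle microtiter method. Medium is 0.25% (w/v) nutrient broth no. 2 containing compound. PAO1 is grown overnight in LB, washed, and inoculated normalized to OD600 of 1. Plates are incubated humid for 24−25 h at 37 °C and washed twice with water. Wells are then stained for 3 h at 37 °C with 0.5 mM WST-8 plus 20 μM phenazine ethosulfate. Supernatant absorbance is read at 450 nm to give viable biofilm cells.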
On the technique in general: Tetrazolium dyes change colour on reduction, which living cells bring about.

The target of data set [4] is Fucose-binding lectin PA-IIL (Pseudomonas aeruginosa (strain ATCC 15692 / DSM 22644 / CIP 104116 / JCM14847 / LMG 12228 / 1C / PRS 101 / PAO1), UniProt Q9HYN5). In words: Inhibition of Pseudomonas aeruginosa LecB by fluorescence polarization assay. For orientation: In fluorescence polarisation assays a small probe gives low polarisation when free and higher when bound to something large.

Data set [5] has as its system Pseudomonas aeruginosa. In words: Antimicrobial activity against Pseudomonas aeruginosa PAO1 assessed as inhibition of bacterial growth under Mueller-Hinton conditions without iron supplementation. The format is functional. The method in brief: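 Ciprofloxacin and deferoxamine serve as controls. MIC is taken as the highest dilution with visually clear wells.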
In data set [6] the test system is Pseudomonas aeruginosa. As to the kind of experiment: Antibiofilm activity against Pseudomonas aeruginosa PAO1 assessed as inhibition of biofilm formation incubated for 24 to 25 hrs at 20 uM in presence of sub-inhibitory concentration of tobramycin by WST8 dye based Diggle-protocol method relative to control. Type of data set: functional, organism-based. The method in brief:
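Diggle WST-8 biofilm method. PAO1 in 0.25% nutrient broth is exposed to compound at 20 μM mixed with tobramycin at 0.1 μM (subinhibitory). Incubation is 24−25 h at 37 °C. Washed wells are stained 3 h with 0.5 mM WST-8 and 20 μM phenazine ethosulfate. A450 of the supernatant is read.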

Data set [7] relates to Pseudomonas aeruginosa. In words: Antibiofilm activity against Pseudomonas aeruginosa PAO1 assessed as inhibition of biofilm formation incubated for 24 to 25 hrs at 50 uM by WST8 dye based Diggle-protocol method relative to control. Type of data set: functional. Summed up: as §1
The subject of data set [8] is Pseudomonas aeruginosa. As to the kind of experiment: Induction of fluorescent pyoverdine-1 siderophore production in siderophore-producing Pseudomonas aeruginosa PAO1 at 0.125 to 128 ug/mL incubated for 24 hrs under iron-supplemented succinate minimal medium in the presence of 50 uM of FeCl3. The format is functional, organism-based. The method in brief:
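PAO1 in succinate minimal medium with 8 μg/mL (50 μM) FeCl3, compound from DMSO dilutions. Plates are incubated 24 h at 35 °C. Iron-free pyoverdine is read by absorbance at 405 nm and by fluorescence (excitation 400 nm, emission 447 nm), with cell-free baselines. Runs are in duplicate at least twice, mean + SD.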

Data set [9] relates to Pseudomonas aeruginosa. As to the kind of experiment: Antimicrobial activity against siderophore-producing Pseudomonas aeruginosa PAO1 assessed as inhibition of bacterial growth at 0.125 to 128 ug/mL under iron-supplemented succinate minimal medium in the presence of 50 uM of FeCl3. The format is functional, organism-based. Summed up: (§2)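 Succinate minimal medium with FeCl3 at 8 μg/mL (50 μM), inoculated with the strain at 0.5 McFarland. Compound is added from 2-fold DMSO dilutions; DMSO alone is the growth control. Incubation is 24 h. OD600 gives growth, with cell-free baselines. Runs are at least duplicate, mean + SD; Mann−Whitney test, p<0.05.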

For data set [10], the target named is Fucose-binding lectin PA-IIL (Pseudomonas aeruginosa (strain ATCC 15692 / DSM 22644 / CIP 104116 / JCM14847 / LMG 12228 / 1C / PRS 101 / PAO1)) (UniProt Q9HYN5). As to the kind of experiment: Potency index, ratio of IC50 for Me-alpha-D-mannoside to IC50 for test compound for inhibition of Pseudomonas aeruginosa LecB by fluorescence polarization assay.
The subject of data set [11] is Pseudomonas aeruginosa. In words: Toxicity in Pseudomonas aeruginosa PAO1 incubated for 24 to 25 hrs at 20 uM in presence of sub-inhibitory concentration of tobramycin by WST8 dye based Diggle-protocol method relative to control. The format is organism-based. The conditions noted are these: in vivo.
In data set [12] the target is Fucose-binding lectin PA-IIL (Pseudomonas aeruginosa (strain ATCC 15692 / DSM 22644 / CIP 104116 / JCM14847 / LMG 12228 / 1C / PRS 101 / PAO1)) (UniProt Q9HYN5). In words: Potency index, ratio of IC50 for Me-alpha-L-fucoside to IC50 for test compound for inhibition of Pseudomonas aeruginosa LecB by fluorescence polarization assay.
Data set [13] concerns Pseudomonas aeruginosa. In words: Antimicrobial activity against siderophore-deficient Pseudomonas aeruginosa PAD07 in siderophore-deficient PAD07 assessed as inhibition of bacterial growth at 0.0625 to 128 ug/mL incubated for 24 hrs under iron-supplemented succinate minimal medium in the presence of 50 uM of FeCl3. The format is functional, organism-based. The method in brief: as §2

The subject of data set [14] is Pseudomonas aeruginosa. As to the kind of experiment: Antibiofilm activity against Pseudomonas aeruginosa PAO1 assessed as inhibition of biofilm formation incubated for 8 hrs at 20 uM by crystal violet based O'Toole method relative to control.
In data set [15] the test system is Pseudomonas aeruginosa. As to the kind of experiment: Antimicrobial activity against Pseudomonas aeruginosa PAO1 assessed as inhibition of planktonic cells growth at >0.15 uM incubated for 24 to 25 hrs. Type of data set: functional, organism-based. The method in brief:
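PAO1 inoculum from overnight LB culture, washed in 0.25% (w/v) nutrient broth no. 2, normalized to OD600 1 and added to the same broth containing the test compound. Incubation was 24−25 h at 37 °C in a humid environment. Planktonic growth was read from the supernatant: it was regrown in LB at 37 °C for 7−8 h and OD600 was compared with no-supernatant, or CFU were plated on LB agar.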

Sequence of Fucose-binding lectin PA-IIL (Q9HYN5 whole entry): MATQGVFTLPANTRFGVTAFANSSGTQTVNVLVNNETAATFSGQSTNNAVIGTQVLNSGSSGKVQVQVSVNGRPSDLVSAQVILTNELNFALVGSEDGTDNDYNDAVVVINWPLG
Sequence of Fucose-binding lectin PA-IIL (Pseudomonas aeruginosa (strain ATCC 15692 / DSM 22644 / CIP 104116 / JCM14847 / LMG 12228 / 1C / PRS 101 / PAO1)) (Q9HYN5 as listed by the source): as the sequence (Q9HYN5 whole entry) above

As to `CC(C)(C)c1cc2c(OCCCn3cc(CN(O)C(=O)CCCCCn4cc(CO[C@H]5O[C@H](CO)[C@@H](O)[C@H](O)[C@H]5O)nn4)nn3)c(c1)Cc1cc(C(C)(C)C)cc(c1OCCCn1cc(CN(O)C(=O)CCCCCn3cc(CO[C@H]4O[C@H](CO)[C@@H](O)[C@H](O)[C@H]4O)nn3)nn1)Cc1cc(C(C)(C)C)cc(c1OCCCn1cc(CN(O)C(=O)CCCCCn3cc(CO[C@H]4O[C@H](CO)[C@@H](O)[C@H](O)[C@H]4O)nn3)nn1)Cc1cc(C(C)(C)C)cc(c1OCCCn1cc(CN(O)C(=O)CCCCCn3cc(CO[C@H]4O[C@H](CO)[C@@H](O)[C@H](O)[C@H]4O)nn3)nn1)C2`, the inhibition (commonly the share of the control response that was lost under treatment) at 20 µM in the data set with Pseudomonas aeruginosa [1] is 92%. In data set [2], the Activity entry is “Non-Toxic”.

Consider `CC(C)(C)c1cc2c(OCCCn3cc(CN(O)C(=O)CCCCCn4cc(CO[C@H]5O[C@H](CO)[C@@H](O)[C@H](O)[C@@H]5O)nn4)nn3)c(c1)Cc1cc(C(C)(C)C)cc(c1OCCCn1cc(CN(O)C(=O)CCCCCn3cc(CO[C@H]4O[C@H](CO)[C@@H](O)[C@H](O)[C@@H]4O)nn3)nn1)Cc1cc(C(C)(C)C)cc(c1OCCCn1cc(CN(O)C(=O)CCCCCn3cc(CO[C@H]4O[C@H](CO)[C@@H](O)[C@H](O)[C@@H]4O)nn3)nn1)Cc1cc(C(C)(C)C)cc(c1OCCCn1cc(CN(O)C(=O)CCCCCn3cc(CO[C@H]4O[C@H](CO)[C@@H](O)[C@H](O)[C@@H]4O)nn3)nn1)C2`, for which the inhibition at 20 µM in the data set on Pseudomonas aeruginosa [1] was 84%; in the data set on Pseudomonas aeruginosa [3] it was 83%. Also, the IC50 – broadly, the concentration that gives 50% inhibition – in data set [4] came out at 0.664 µM. In addition, the MIC (commonly the smallest concentration in the dilution series that meets the test's criterion for growth inhibition) with Pseudomonas aeruginosa [5] was over 512 mg/L. The inhibition entry with Pseudomonas aeruginosa [6] is “Active”. Further, the inhibition at 50 µM with Pseudomonas aeruginosa [7] amounted to 70%. The Activity entry is “Dose-dependent effect” with Pseudomonas aeruginosa [8], “Non-Toxic” in data set [2] and “Non-Toxic” in the data set on Pseudomonas aeruginosa [11]. Moreover, in the data set with Pseudomonas aeruginosa [9], the outcome was inactive. Also, the Ratio IC50 in data set [10] worked out at 236.

Consider `C[C@@H]1O[C@@H](OCc2cn(CCCCCC(=O)N(O)Cc3cn(CCCOc4c5cc(C(C)(C)C)cc4Cc4cc(C(C)(C)C)cc(c4OCCCn4cc(CN(O)C(=O)CCCCCn6cc(CO[C@@H]7O[C@@H](C)[C@@H](O)[C@@H](O)[C@@H]7O)nn6)nn4)Cc4cc(C(C)(C)C)cc(c4OCCCn4cc(CN(O)C(=O)CCCCCn6cc(CO[C@@H]7O[C@@H](C)[C@@H](O)[C@@H](O)[C@@H]7O)nn6)nn4)Cc4cc(C(C)(C)C)cc(c4OCCCn4cc(CN(O)C(=O)CCCCCn6cc(CO[C@@H]7O[C@@H](C)[C@@H](O)[C@@H](O)[C@@H]7O)nn6)nn4)C5)nn3)nn2)[C@@H](O)[C@H](O)[C@@H]1O`, for which the inhibition at 20 µM in the data set on Pseudomonas aeruginosa [1] is 72%. In data set [4], this molecule gave an IC50 of 0.249 µM. In addition, the MIC in the data set with Pseudomonas aeruginosa [5] is over 512 mg/L. Moreover, the Ratio IC50 in [12] stood at 3.37. The inhibition entry with Pseudomonas aeruginosa [7] and in the data set on Pseudomonas aeruginosa [14] was “inactive” in each case. In addition, the Activity entry is “Dose-dependent effect” in the data set on Pseudomonas aeruginosa [8] and “Non-Toxic” in data set [2]. Besides, the outcome in the data set on Pseudomonas aeruginosa [9] and with Pseudomonas aeruginosa [13] was inactive.

As for `NC[C@H]1O[C@H](O[C@H]2[C@H](O)[C@@H](O[C@H]3O[C@H](CO)[C@@H](O)[C@H](N)[C@H]3O)[C@H](N)C[C@@H]2N)[C@H](N)C[C@@H]1O`, the outcome with Pseudomonas aeruginosa [15] was Active.

`O=C(CCCCCn1cc(CO[C@H]2O[C@H](CO)[C@@H](O)[C@H](O)[C@@H]2O)nn1)NOCc1ccccc1`: the IC50 in [4] amounted to 146 µM.

For the molecule `C[C@@H]1O[C@@H](OCc2cn(CCCCCC(=O)NOCc3ccccc3)nn2)[C@@H](O)[C@H](O)[C@@H]1O`, the IC50 in data set [4] turned out to be 0.5 µM.
